Source: ChEMBL document CHEMBL4376814, “Novel cyclin-dependent kinase 9 (CDK9) inhibitor with suppression of cancer stemness activity against non-small-cell lung cancer” (Eur J Med Chem, 2019)

Experiments:
[1] = target: Serine/threonine-protein kinase haspin (Homo sapiens) (UniProt Q8TF76); assay: Inhibition of recombinant human haspin (471 to end residues) at 1 uM using RARTLSFAEPG as substrate measured after 40 mins in presence of [gamma33P]ATP by scintillation counting method relative to control
Outline: (§1)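 Single-point inhibition at 1 µM was measured in the Eurofins KinaseProfiler panel. Values are the mean of two independent experiments.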

[2] = target: SRSF protein kinase 2 (Homo sapiens) (UniProt P78362); assay: Inhibition of human SRPK2 (46 to end residues) at 1 uM using RSRSRSRSRSRSRSR as substrate measured after 40 mins in presence of [gamma33P]ATP by scintillation counting method relative to control
Outline: (§2)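 Percent inhibition of kinase activity at a single compound concentration, measured by the outsourced Eurofins KinaseProfiler panel. Values are the mean of two independent experiments.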

[3] = test system: Tyrosine-protein kinase ABL1 (Homo sapiens), P00519 [M351T]; assay: Inhibition of human ABL M351T mutant (27 to end residues) at 1 uM using EAIYAAPFAKKK as substrate measured after 40 mins in presence of [gamma33P]ATP by scintillation counting method relative to control; outline: as §2
[4] = test system: Tyrosine-protein kinase ABL1 (Homo sapiens), P00519 [Y253F]; assay: Inhibition of recombinant human Abl Y253F mutant (27 to end residues) at 1 uM using EAIYAAPFAKKK as substrate measured after 40 mins in presence of [gamma33P]ATP by scintillation counting method relative to control
[5] = target: 5'-AMP-activated protein kinase catalytic subunit alpha-2 (Homo sapiens) (UniProt P54646); assay: Inhibition of full length recombinant human AMPK alpha2 at 1 uM using AMARAASAAALARRR as substrate measured after 40 mins in presence of [gamma33P]ATP by scintillation counting method relative to control
Homo sapiens [6] = species on record: Homo sapiens; assay: Inhibition of human Ros V2262A mutant (1883 to end residues) at 1 uM using KKKSPGEYVNIEFG as substrate measured after 40 mins in presence of [gamma33P]ATP by scintillation counting method relative to control; outline: as §2
[7] = target: Cytoplasmic tyrosine-protein kinase BMX (Homo sapiens) (UniProt P51813); assay: Inhibition of full-length recombinant human BMX at 1 uM using poly(Glu, Tyr) 4:1 as substrate measured after 40 mins in presence of [gamma33P]ATP by scintillation counting method relative to control; outline: as §2
[8] = target: Transient receptor potential cation channel subfamily M member 7 (Homo sapiens) (UniProt Q96QT4); assay: Inhibition of recombinant human CHAK1 (1180 to end residues) at 1 uM using myelin basic protein as substrate measured after 40 mins in presence of [gamma33P]ATP by scintillation counting method relative to control
[9] = test system: Angiopoietin-1 receptor (Homo sapiens), Q02763 [Q939H,Q940H]; assay: Inhibition of human Tie2 Q939H/Q940H mutant (771 to end residues) at 1 uM using poly(Glu, Tyr) 4:1 as substrate measured after 40 mins in presence of [gamma33P]ATP by scintillation counting method relative to control; outline: as §1
[10] = target: cGMP-dependent protein kinase 2 (Homo sapiens) (UniProt Q13237); assay: Inhibition of recombinant full-length human PRKG2 at 1 uM using KKLRRTLSFAEPG as substrate measured after 40 mins in presence of [gamma33P]ATP by scintillation counting method relative to control
[11] = test system: TGF-beta receptor type-1 (Homo sapiens), P36897 [T204D]; assay: Inhibition of human TGFBR1 T204D mutant (200 to end residues) at 1 uM using casein as substrate measured after 40 mins in presence of [gamma33P]ATP by scintillation counting method relative to control; outline: as §2
[12] = target: Calcium/calmodulin-dependent protein kinase type 1 (Homo sapiens) (UniProt Q14012); assay: Inhibition of recombinant human CaMK1 (2 to end residues) at 1 uM using calmodulin as substrate measured after 40 mins in presence of [gamma33P]ATP by scintillation counting method relative to control
Homo sapiens [13] = species on record: Homo sapiens; assay: Inhibition of recombinant human DDR1 V833L mutant (492 to end residues) at 1 uM using KKKSPGEYVNIEFG as substrate measured after 40 mins in presence of [gamma33P]ATP by scintillation counting method relative to control
[14] = target: CDK4/Cyclin D3 (Homo sapiens) (UniProt P11802+P30281); assay: Inhibition of recombinant full-length human CDK4/cyclinD3 at 1 uM using Rb fragment as substrate measured after 40 mins in presence of [gamma33P]ATP by scintillation counting method relative to control; format: protein-complex assay; outline: as §2
[15] = target: Testis-specific serine/threonine-protein kinase 3 (Homo sapiens) (UniProt Q96PN8); assay: Inhibition of recombinant full-length human TSSK3 at 1 uM using AMARAASAAALARRR as substrate measured after 40 mins in presence of [gamma33P]ATP by scintillation counting method relative to control
[16] = target: Proto-oncogene tyrosine-protein kinase receptor Ret (Homo sapiens) (UniProt P07949); assay: Inhibition of human Ret (658 to end residues) at 1 uM using KKKSPGEYVNIEFG as substrate measured after 40 mins in presence of [gamma33P]ATP by scintillation counting method relative to control; outline: as §2
[17] = test system: CDK18/Cyclin Y (Homo sapiens), Q07002+Q8ND76 [T166M]; assay: Inhibition of recombinant full length human cyclinY/CDK18 T166M mutant at 1 uM using YRRAAVPPSPSLS as substrate measured after 40 mins in presence of [gamma33P]ATP by scintillation counting method relative to control; format: protein-complex assay; outline: as §1
[18] = target: Homeodomain-interacting protein kinase 1 (Homo sapiens) (UniProt Q86Z02); assay: Inhibition of recombinant human activated HIPK1 (158 to 555 residues) at 1 uM using myelin basic protein as substrate measured after 40 mins in presence of [gamma33P]ATP by scintillation counting method relative to control
[19] = target: Serine/threonine-protein kinase 25 (Homo sapiens) (UniProt O00506); assay: Inhibition of human STK25 (1 to 308 residues) at 1 uM using RLGRDKYKTLRQIRQ as substrate measured after 40 mins in presence of [gamma33P]ATP by scintillation counting method relative to control; outline: as §2
[20] = target: Fibroblast growth factor receptor 3 (Homo sapiens) (UniProt P22607); assay: Inhibition of recombinant human FGFR3 (447 to 761 residues) at 1 uM using poly(Glu, Tyr) 4:1 as substrate measured after 40 mins in presence of [gamma33P]ATP by scintillation counting method relative to control
[21] = Half life in Beagle dog liver microsomes at 2 uM in presence of NADPH measured up to 1 hr by HPLC analysis; format: ADME, Canis lupus familiaris, Microsome
Outline: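 Drug at 2 µM incubated at 37 °C with male liver microsomes at 1 mg/mL, in 0.1 M phosphate buffer pH 7.4 with MgCl2. After 5 min preincubation, reaction started with NADPH. Samples (n=3) taken at 0, 10, 20, 30, 45 and 60 min, quenched with ice-cold acetonitrile, spun, and analysed by HPLC. t1/2 derived from the fitted rate constant k.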

Chain of TGF-beta receptor type-1 (Homo sapiens), P36897 [T204D] (P36897 whole entry T204D): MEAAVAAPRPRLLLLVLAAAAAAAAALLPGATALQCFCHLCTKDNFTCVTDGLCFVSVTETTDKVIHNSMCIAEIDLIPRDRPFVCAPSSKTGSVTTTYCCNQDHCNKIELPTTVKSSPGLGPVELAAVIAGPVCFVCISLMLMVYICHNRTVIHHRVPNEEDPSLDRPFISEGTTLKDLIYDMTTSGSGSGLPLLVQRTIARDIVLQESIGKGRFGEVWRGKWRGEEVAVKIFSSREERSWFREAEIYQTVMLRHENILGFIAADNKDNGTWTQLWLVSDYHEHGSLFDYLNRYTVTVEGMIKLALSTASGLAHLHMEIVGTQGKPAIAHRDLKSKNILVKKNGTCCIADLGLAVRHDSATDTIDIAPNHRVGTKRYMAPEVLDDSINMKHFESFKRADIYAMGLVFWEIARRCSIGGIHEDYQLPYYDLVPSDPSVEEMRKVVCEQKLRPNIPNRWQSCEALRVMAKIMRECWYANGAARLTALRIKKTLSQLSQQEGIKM
Chain of Serine/threonine-protein kinase 25 (Homo sapiens) (O00506 whole entry, looked up, the tested form may be a part): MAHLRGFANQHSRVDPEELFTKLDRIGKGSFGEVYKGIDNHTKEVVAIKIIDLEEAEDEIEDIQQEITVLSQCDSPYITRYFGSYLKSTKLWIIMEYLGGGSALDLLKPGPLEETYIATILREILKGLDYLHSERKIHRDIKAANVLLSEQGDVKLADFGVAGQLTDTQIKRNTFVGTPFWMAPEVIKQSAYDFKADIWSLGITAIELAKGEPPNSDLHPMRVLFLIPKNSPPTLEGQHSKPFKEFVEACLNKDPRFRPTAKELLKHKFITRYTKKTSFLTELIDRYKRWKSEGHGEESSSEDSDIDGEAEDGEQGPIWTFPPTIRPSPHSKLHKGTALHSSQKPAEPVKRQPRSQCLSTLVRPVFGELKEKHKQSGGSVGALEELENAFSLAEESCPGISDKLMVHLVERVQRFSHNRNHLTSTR
Chain of cGMP-dependent protein kinase 2 (Homo sapiens) (Q13237 whole entry): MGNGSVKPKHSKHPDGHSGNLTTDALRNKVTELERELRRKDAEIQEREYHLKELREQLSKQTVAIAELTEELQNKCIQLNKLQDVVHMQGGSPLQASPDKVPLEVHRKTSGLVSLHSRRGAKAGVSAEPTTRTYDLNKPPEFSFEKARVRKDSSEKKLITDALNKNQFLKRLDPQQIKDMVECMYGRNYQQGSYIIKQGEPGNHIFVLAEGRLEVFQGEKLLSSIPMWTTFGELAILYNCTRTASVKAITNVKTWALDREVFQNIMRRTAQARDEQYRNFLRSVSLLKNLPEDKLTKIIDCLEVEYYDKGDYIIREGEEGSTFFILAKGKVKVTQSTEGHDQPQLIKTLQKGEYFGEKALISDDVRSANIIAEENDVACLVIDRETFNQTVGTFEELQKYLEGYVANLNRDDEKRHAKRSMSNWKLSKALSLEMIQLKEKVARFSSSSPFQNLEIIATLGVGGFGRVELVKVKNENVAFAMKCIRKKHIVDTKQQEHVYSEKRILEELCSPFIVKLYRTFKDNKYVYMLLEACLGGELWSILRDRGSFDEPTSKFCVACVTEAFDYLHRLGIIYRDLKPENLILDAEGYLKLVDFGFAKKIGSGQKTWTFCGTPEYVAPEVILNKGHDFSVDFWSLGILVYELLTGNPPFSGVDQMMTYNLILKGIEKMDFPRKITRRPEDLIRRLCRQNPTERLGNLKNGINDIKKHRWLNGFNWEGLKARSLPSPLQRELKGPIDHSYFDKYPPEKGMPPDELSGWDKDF
Chain of Transient receptor potential cation channel subfamily M member 7 (Homo sapiens) (Q96QT4 whole entry): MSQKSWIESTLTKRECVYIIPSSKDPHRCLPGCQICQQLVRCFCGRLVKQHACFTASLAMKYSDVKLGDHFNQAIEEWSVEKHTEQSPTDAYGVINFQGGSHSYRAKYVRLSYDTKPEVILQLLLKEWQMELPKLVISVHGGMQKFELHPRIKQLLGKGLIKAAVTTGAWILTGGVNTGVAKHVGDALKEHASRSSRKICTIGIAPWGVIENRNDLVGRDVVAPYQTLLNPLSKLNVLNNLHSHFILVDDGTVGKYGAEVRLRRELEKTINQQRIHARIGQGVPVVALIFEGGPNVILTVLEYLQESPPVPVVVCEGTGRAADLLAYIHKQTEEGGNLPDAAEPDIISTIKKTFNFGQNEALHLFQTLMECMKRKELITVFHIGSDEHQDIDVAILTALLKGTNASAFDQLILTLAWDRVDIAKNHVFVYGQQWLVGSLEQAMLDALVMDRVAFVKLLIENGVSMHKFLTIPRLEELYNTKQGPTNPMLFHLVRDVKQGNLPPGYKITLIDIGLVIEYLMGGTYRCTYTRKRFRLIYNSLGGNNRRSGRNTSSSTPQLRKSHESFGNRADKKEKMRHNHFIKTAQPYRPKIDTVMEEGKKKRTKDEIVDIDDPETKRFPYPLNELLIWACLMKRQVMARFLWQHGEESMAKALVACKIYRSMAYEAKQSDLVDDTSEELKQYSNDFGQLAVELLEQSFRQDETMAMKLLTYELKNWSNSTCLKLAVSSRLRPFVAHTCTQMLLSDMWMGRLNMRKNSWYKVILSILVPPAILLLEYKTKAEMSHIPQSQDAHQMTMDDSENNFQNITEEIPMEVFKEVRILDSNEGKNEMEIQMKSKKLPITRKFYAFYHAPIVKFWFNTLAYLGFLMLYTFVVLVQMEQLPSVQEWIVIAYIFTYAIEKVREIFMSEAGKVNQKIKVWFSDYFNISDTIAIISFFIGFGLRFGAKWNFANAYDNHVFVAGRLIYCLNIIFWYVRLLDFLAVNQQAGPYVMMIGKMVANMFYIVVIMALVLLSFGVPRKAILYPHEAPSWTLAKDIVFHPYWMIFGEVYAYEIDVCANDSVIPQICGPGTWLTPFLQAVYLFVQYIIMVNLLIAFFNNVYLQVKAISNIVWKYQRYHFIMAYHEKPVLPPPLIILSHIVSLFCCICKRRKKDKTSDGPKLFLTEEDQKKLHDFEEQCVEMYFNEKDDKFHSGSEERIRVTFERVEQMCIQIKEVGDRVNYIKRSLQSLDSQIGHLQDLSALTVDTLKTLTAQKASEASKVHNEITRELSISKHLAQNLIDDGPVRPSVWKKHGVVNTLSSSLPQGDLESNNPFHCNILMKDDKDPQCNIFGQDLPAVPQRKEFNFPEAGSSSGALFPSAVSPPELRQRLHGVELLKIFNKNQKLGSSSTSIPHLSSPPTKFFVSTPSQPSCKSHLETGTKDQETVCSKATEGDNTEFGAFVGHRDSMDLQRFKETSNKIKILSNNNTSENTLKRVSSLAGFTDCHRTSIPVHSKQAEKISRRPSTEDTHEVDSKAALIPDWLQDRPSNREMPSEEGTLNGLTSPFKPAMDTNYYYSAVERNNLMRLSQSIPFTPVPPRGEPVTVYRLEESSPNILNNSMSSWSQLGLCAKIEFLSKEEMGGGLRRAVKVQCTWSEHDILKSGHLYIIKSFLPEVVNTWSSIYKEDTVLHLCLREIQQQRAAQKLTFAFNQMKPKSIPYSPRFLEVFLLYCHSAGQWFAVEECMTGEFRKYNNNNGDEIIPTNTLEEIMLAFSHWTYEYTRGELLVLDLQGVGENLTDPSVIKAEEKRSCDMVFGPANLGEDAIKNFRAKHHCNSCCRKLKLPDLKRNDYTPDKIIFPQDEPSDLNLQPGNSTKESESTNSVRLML
Chain of Testis-specific serine/threonine-protein kinase 3 (Homo sapiens) (Q96PN8 whole entry): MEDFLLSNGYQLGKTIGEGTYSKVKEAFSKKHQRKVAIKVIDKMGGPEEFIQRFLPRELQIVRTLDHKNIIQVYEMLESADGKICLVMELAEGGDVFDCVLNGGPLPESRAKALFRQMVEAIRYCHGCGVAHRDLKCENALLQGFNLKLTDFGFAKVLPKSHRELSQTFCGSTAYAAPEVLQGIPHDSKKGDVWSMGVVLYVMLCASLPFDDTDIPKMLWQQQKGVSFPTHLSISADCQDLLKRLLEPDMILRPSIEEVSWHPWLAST
Chain of Fibroblast growth factor receptor 3 (Homo sapiens) (P22607 23-806 limits assumed): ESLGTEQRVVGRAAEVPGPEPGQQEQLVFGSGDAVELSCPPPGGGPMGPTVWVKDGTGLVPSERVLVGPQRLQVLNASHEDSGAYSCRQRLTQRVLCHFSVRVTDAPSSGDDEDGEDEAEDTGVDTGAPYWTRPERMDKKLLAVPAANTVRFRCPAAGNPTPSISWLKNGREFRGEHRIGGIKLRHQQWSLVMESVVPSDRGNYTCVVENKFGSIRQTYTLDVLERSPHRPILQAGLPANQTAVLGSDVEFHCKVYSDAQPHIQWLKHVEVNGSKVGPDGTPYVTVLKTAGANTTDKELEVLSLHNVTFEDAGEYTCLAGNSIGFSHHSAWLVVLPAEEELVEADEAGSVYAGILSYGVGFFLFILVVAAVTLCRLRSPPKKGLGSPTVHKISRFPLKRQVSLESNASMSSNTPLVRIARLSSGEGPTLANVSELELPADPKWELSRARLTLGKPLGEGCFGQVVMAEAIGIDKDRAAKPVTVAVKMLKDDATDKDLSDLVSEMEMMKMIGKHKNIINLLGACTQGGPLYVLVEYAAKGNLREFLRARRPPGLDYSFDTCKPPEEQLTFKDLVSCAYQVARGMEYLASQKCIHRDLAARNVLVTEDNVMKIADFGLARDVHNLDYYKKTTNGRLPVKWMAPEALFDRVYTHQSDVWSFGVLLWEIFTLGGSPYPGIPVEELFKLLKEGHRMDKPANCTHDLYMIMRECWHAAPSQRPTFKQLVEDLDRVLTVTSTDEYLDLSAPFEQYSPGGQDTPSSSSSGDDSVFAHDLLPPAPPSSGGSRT
Chain of Calcium/calmodulin-dependent protein kinase type 1 (Homo sapiens) (Q14012 whole entry, looked up): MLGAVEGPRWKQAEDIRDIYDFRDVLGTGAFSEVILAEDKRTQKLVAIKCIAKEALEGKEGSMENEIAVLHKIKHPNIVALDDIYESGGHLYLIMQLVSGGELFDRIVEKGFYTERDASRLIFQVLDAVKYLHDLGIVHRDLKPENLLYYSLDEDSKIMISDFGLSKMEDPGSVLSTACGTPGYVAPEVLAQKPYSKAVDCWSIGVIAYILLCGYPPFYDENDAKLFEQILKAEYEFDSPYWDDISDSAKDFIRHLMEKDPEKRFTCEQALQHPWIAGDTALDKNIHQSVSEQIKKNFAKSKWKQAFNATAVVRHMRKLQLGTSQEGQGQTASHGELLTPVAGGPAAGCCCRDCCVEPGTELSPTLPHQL

## CN(C)C(=O)c1cc2cnc(Nc3ccc(NC(=O)CCCCCCCN=C=S)cc3)nc2n1C1CCCC1
[1]
  inhibition: 11%
[2]
  inhibition: 4%
[3]
  inhibition: 49%
[4]
  inhibition: 53%
[5]
  inhibition: 20%
Homo sapiens [6]
  inhibition: 0%
[7]
  inhibition: 90%
[8]
  inhibition: 16%
[9]
  inhibition: 29%
[10]
  inhibition: 0%
[11]
  inhibition: 13%
[12]
  inhibition: 6%
Homo sapiens [13]
  inhibition: 47%
[14]
  inhibition: 87%
[15]
  inhibition: 4%
[16]
  inhibition: 55%
[17]
  inhibition: 11%
[18]
  inhibition: 9%
[19]
  inhibition: -2%
[20]
  inhibition: 28%
[21]
  half-life at 2 µM: 26.7 min
